ChEMBL document CHEMBL3271984, “Antifungal activity of 4-substituted crotonic acid esters” (1976)
≈ marks a conversion by molar mass, not a printed value. Calls of active or inactive are those of the source. The rule behind the calls is not given here.

Key:
Aspergillus niger [1] = test: Antifungal activity against Aspergillus niger ATCC 1004 assessed as ratio of glutathione to compound at pH 7 incubated for 5 days in absence of 10% beef serum; assay type: functional
Method in brief: (§1)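 Sabouraud agar at pH 7.0 without beef serum. The toxicant was added at one increment above its minimal inhibitory level for each organism. Cystine, cysteine or glutathione was added at molar ratios of 1:1 to 10:1 versus toxicant, in 1-equiv steps. Plates were inoculated and incubated at 37° for 20 h (C. albicans, M. mucedo) or 28° for 5 days (A. niger, T. mentagrophytes), then scored for growth.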

Aspergillus niger [2] = test: Antifungal activity against Aspergillus niger ATCC 1004 assessed as growth inhibition at pH 5.6 incubated for 5 days in presence of 10% beef serum; assay type: functional; conditions: for MIC: ATCC 1004, 120 h, read-out: MIC100
Method in brief: (§2)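 Agar dilution in Sabouraud dextrose agar at pH 5.6 or 7.0, with or without 10% beef serum. C. albicans and M. mucedo were incubated 20 h at 37°; A. niger and T. mentagrophytes 5 days at 28°. The value is the minimal µg/ml giving 100% inhibition. Steps were 1 µg/ml up to 10, 2 up to 20, then 10 up to 100 µg/ml maximum.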

Mucor mucedo [3] = test: Antifungal activity against Mucor mucedo ATCC 7941 assessed as ratio of cystine to compound at pH 7 incubated for 20 hrs in absence of 10% beef serum; assay type: functional; method in brief: as §1
Aspergillus niger [4] = test: Antifungal activity against Aspergillus niger ATCC 1004 assessed as growth inhibition at pH 7 incubated for 5 days in presence of 10% beef serum; assay type: functional; conditions: for MIC: ATCC 1004, 120 h, read-out: MIC100; method in brief: as §2
Mucor mucedo [5] = test: Antifungal activity against Mucor mucedo ATCC 7941 assessed as ratio of glutathione to compound at pH 7 incubated for 20 hrs in absence of 10% beef serum; assay type: functional; method in brief: as §1
Mucor mucedo [6] = test: Antifungal activity against Mucor mucedo ATCC 7941 assessed as growth inhibition at pH 5.6 incubated for 20 hrs in absence of 10% beef serum; assay type: functional; conditions: ATCC 7941, 20 h, read-out: MIC100; method in brief: as §2
Candida albicans [7] = test: Antifungal activity against Candida albicans ATCC 10231 assessed as growth inhibition at pH 7 incubated for 20 hrs in absence of 10% beef serum; assay type: functional; conditions: ATCC 10231, 20 h, read-out: MIC100; method in brief: as §2
[8] = test system: Trichophyton mentagrophytes; test: Antifungal activity against Trichophyton mentagrophytes ATCC 9129 assessed as ratio of cystine to compound at pH 7 incubated for 5 days in absence of 10% beef serum; assay type: functional; method in brief: as §1
[9] = test system: Trichophyton mentagrophytes; test: Antifungal activity against Trichophyton mentagrophytes ATCC 9129 assessed as growth inhibition at pH 5.6 incubated for 5 days in absence of 10% beef serum; assay type: functional; conditions: ATCC 9129, 120 h, read-out: MIC100; method in brief: as §2
Mucor mucedo [10] = test: Antifungal activity against Mucor mucedo ATCC 7941 assessed as ratio of cysteine to compound at pH 7 incubated for 20 hrs in absence of 10% beef serum; assay type: functional; method in brief: as §1
[11] = test system: Trichophyton mentagrophytes; test: Antifungal activity against Trichophyton mentagrophytes ATCC 9129 assessed as ratio of glutathione to compound at pH 7 incubated for 5 days in absence of 10% beef serum; assay type: functional; method in brief: as §1
Candida albicans [12] = test: Antifungal activity against Candida albicans ATCC 10231 assessed as growth inhibition at pH 7 incubated for 20 hrs in presence of 10% beef serum; assay type: functional; conditions: ATCC 10231, 20 h, read-out: MIC100; method in brief: as §2
Aspergillus niger [13] = test: Antifungal activity against Aspergillus niger ATCC 1004 assessed as ratio of cystine to compound at pH 7 incubated for 5 days in absence of 10% beef serum; assay type: functional; method in brief: as §1
Candida albicans [14] = test: Antifungal activity against Candida albicans ATCC 10231 assessed as growth inhibition at pH 5.6 incubated for 20 hrs in absence of 10% beef serum; assay type: functional; conditions: ATCC 10231, 20 h, read-out: MIC100; method in brief: as §2
[15] = test system: Trichophyton mentagrophytes; test: Antifungal activity against Trichophyton mentagrophytes ATCC 9129 assessed as growth inhibition at pH 7 incubated for 5 days in presence of 10% beef serum; assay type: functional; conditions: ATCC 9129, 120 h, read-out: MIC100; method in brief: as §2
Aspergillus niger [16] = test: Antifungal activity against Aspergillus niger ATCC 1004 assessed as growth inhibition at pH 7 incubated for 5 days in absence of 10% beef serum; assay type: functional; conditions: ATCC 1004, 120 h, read-out: MIC100; method in brief: as §2
[17] = test system: Trichophyton mentagrophytes; test: Antifungal activity against Trichophyton mentagrophytes ATCC 9129 assessed as growth inhibition at pH 7 incubated for 5 days in absence of 10% beef serum; assay type: functional; conditions: ATCC 9129, 120 h, read-out: MIC100; method in brief: as §2
Candida albicans [18] = test: Antifungal activity against Candida albicans ATCC 10231 assessed as growth inhibition at pH 5.6 incubated for 20 hrs in presence of 10% beef serum; assay type: functional; conditions: ATCC 10231, 20 h, read-out: MIC100; method in brief: as §2
Mucor mucedo [19] = test: Antifungal activity against Mucor mucedo ATCC 7941 assessed as growth inhibition at pH 5.6 incubated for 20 hrs in presence of 10% beef serum; assay type: functional; conditions: ATCC 7941, 20 h, read-out: MIC100; method in brief: as §2
Candida albicans [20] = test: Antifungal activity against Candida albicans ATCC 10231 assessed as ratio of glutathione to compound at pH 7 incubated for 20 hrs in absence of 10% beef serum; assay type: functional; method in brief: as §1
Aspergillus niger [21] = test: Antifungal activity against Aspergillus niger ATCC 1004 assessed as ratio of cysteine to compound at pH 7 incubated for 5 days in absence of 10% beef serum; assay type: functional; method in brief: as §1
Candida albicans [22] = test: Antifungal activity against Candida albicans ATCC 10231 assessed as ratio of cystine to compound at pH 7 incubated for 20 hrs in absence of 10% beef serum; assay type: functional; method in brief: as §1
Mucor mucedo [23] = test: Antifungal activity against Mucor mucedo ATCC 7941 assessed as growth inhibition at pH 7 incubated for 20 hrs in absence of 10% beef serum; assay type: functional; conditions: ATCC 7941, 20 h, read-out: MIC100; method in brief: as §2
Candida albicans [24] = test: Antifungal activity against Candida albicans ATCC 10231 assessed as ratio of cysteine to compound at pH 7 incubated for 20 hrs in absence of 10% beef serum; assay type: functional; method in brief: as §1
Mucor mucedo [25] = test: Antifungal activity against Mucor mucedo ATCC 7941 assessed as growth inhibition at pH 7 incubated for 20 hrs in presence of 10% beef serum; assay type: functional; conditions: ATCC 7941, 20 h, read-out: MIC100; method in brief: as §2
[26] = test system: Trichophyton mentagrophytes; test: Antifungal activity against Trichophyton mentagrophytes ATCC 9129 assessed as ratio of cysteine to compound at pH 7 incubated for 5 days in absence of 10% beef serum; assay type: functional; method in brief: as §1
Aspergillus niger [27] = test: Antifungal activity against Aspergillus niger ATCC 1004 assessed as growth inhibition at pH 5.6 incubated for 5 days in absence of 10% beef serum; assay type: functional; conditions: ATCC 1004, 120 h, read-out: MIC100; method in brief: as §2
[28] = test system: Trichophyton mentagrophytes; test: Antifungal activity against Trichophyton mentagrophytes ATCC 9129 assessed as growth inhibition at pH 5.6 incubated for 5 days in presence of 10% beef serum; assay type: functional; conditions: ATCC 9129, 120 h, read-out: MIC100; method in brief: as §2
Mucor mucedo [29] = test: Antifungal activity against Mucor mucedo ATCC 7941 incubated for 20 hrs; assay type: functional, organism-based
Aspergillus niger [30] = test: Antifungal activity against Aspergillus niger ATCC 1004 incubated for 5 days; assay type: functional, organism-based
Candida albicans [31] = test: Antifungal activity against Candida albicans ATCC 10231 incubated for 20 hrs; assay type: functional, organism-based
[32] = test system: Trichophyton mentagrophytes; test: Antifungal activity against Trichophyton mentagrophytes ATCC 9129 incubated for 5 days; assay type: functional, organism-based

SMILES | MIC (Aspergillus niger [2]) [µg/mL] | MIC (Aspergillus niger [4]) [µg/mL] | MIC (Mucor mucedo [6]) [µg/mL] | MIC (Candida albicans [7]) [µg/mL] | MIC [9] [µg/mL] | MIC (Candida albicans [12]) [µg/mL] | MIC (Candida albicans [14]) [µg/mL] | MIC [15] [µg/mL] | MIC (Aspergillus niger [16]) [µg/mL] | MIC [17] [µg/mL] | MIC (Candida albicans [18]) [µg/mL] | MIC (Mucor mucedo [19]) [µg/mL] | MIC (Mucor mucedo [23]) [µg/mL] | MIC (Mucor mucedo [25]) [µg/mL] | MIC (Aspergillus niger [27]) [µg/mL] | MIC [28] [µg/mL] | Activity (Mucor mucedo [29]) | Activity (Aspergillus niger [30]) | Activity (Candida albicans [31]) | Activity [32] | also measured
COC(=O)/C=C/CBr | 50 | 60 | 6 (≈ 33.5 µM) | 30 (≈ 168 µM) | 3 (≈ 16.8 µM) | 30 | 30 (≈ 168 µM) | 6 | 50 (≈ 279 µM) | 5 (≈ 27.9 µM) | 30 | 8 | 10 (≈ 55.9 µM) | 14 | 50 (≈ 279 µM) | 5 |  |  |  |  | Ratio (Aspergillus niger [1]): <1; Ratio (Mucor mucedo [3]): >10; Ratio (Mucor mucedo [5]): 8; Ratio [8]: >10; Ratio (Mucor mucedo [10]): 4; Ratio [11]: 9; Ratio (Aspergillus niger [13]): >10; Ratio (Candida albicans [20]): 3; Ratio (Aspergillus niger [21]): <1; Ratio (Candida albicans [22]): >10; Ratio (Candida albicans [24]): 2; Ratio [26]: 10
C/C=C/C(=O)OC |  |  |  |  |  |  |  |  |  |  |  |  |  |  |  |  | inactive | inactive | inactive | inactive | 
C/C=C/C(=O)OCCCCCC |  |  |  |  |  |  |  |  |  |  |  |  |  |  |  |  | inactive | inactive | inactive | inactive | 
C/C=C/C(=O)OCCCCC |  |  |  |  |  |  |  |  |  |  |  |  |  |  |  |  | inactive | inactive | inactive | inactive | 
C/C=C/C(=O)OCCCC |  |  |  |  |  |  |  |  |  |  |  |  |  |  |  |  | inactive | inactive | inactive | inactive | 
COC(=O)/C=C/CSC |  |  | 70 (≈ 479 µM) |  | 90 (≈ 616 µM) |  |  |  |  | 70 (≈ 479 µM) |  |  | 80 (≈ 547 µM) |  |  |  |  |  |  |  | Ratio (Mucor mucedo [3]): >10; Ratio (Mucor mucedo [5]): <1; Ratio [8]: >10; Ratio (Mucor mucedo [10]): <1; Ratio [11]: <1; Ratio [26]: <1
CCCOC(=O)/C=C/CBr | 90 | 80 | 4 (≈ 19.3 µM) | 30 (≈ 145 µM) | < 1 | 40 | 18 (≈ 86.9 µM) | 7 | 60 (≈ 290 µM) | 3 (≈ 14.5 µM) | 30 | 5 | 4 (≈ 19.3 µM) | 7 | 80 (≈ 386 µM) | 3 |  |  |  |  | 
C=CC(=O)OC |  |  |  |  |  |  |  |  |  |  |  |  |  |  |  |  | inactive | inactive | inactive | inactive | 
CCOC(=O)/C=C/CI | 50 | 40 | < 1 | 10 (≈ 41.7 µM) | < 1 | 18 | 8 (≈ 33.3 µM) | 4 | 40 (≈ 167 µM) | 2 (≈ 8.33 µM) | 18 | 4 | 3 (≈ 12.5 µM) | 5 | 40 (≈ 167 µM) | 2 |  |  |  |  | 
C/C=C/C(=O)OCC |  |  |  |  |  |  |  |  |  |  |  |  |  |  |  |  | inactive | inactive | inactive | inactive | 
C/C=C/C(=O)OCCC |  |  |  |  |  |  |  |  |  |  |  |  |  |  |  |  | inactive | inactive | inactive | inactive | 
CCCCCOC(=O)/C=C/CBr |  |  | 3 (≈ 12.8 µM) | 30 (≈ 128 µM) | < 1 | 50 | 20 (≈ 85.1 µM) | 10 | 70 (≈ 298 µM) | 2 (≈ 8.51 µM) | 50 | 14 | 14 (≈ 59.5 µM) | 30 | 70 (≈ 298 µM) | 4 |  |  |  |  | MIC100 (Aspergillus niger [2]): inactive; MIC100 (Aspergillus niger [4]): inactive
CCOC(=O)/C=C/CBr | 90 | 80 | 5 (≈ 25.9 µM) | 30 (≈ 155 µM) | < 1 | 40 | 20 (≈ 104 µM) | 4 | 70 (≈ 363 µM) | 2 (≈ 10.4 µM) | 30 | 7 | 6 (≈ 31.1 µM) | 7 | 80 (≈ 414 µM) | 2 |  |  |  |  | 
